≈ marks a conversion by molar mass, not a printed value. A value given as a limit tells only on which side of the number the result lay.

One data set concerns Trypanosoma cruzi. Description: WHO-TDR: Chagas disease. The class given is functional, organism-based, Homo sapiens. To be noted: MRC5. The method in brief:
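A diverse library of 10,000 compounds from Life Chemicals, filtered for drug-likeness and reactive groups, was screened against intracellular amastigotes of Trypanosoma cruzi Tulahuen CL2 beta-galactosidase strain. The parasites were grown in MRC-5SV2 human lung fibroblast host cells, and a reference drug served as positive control under previously published standard procedures. Antiparasitic potency is given as IC50.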

The test system of a further data set is Plasmodium falciparum K1. Description: WHO-TDR: Malaria. Type of data set: functional, organism-based, Homo sapiens. To be noted: Erythrocyte. The method in brief: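 Values are IC50 figures for antiplasmodial potency. They come from a whole-organism screen of 10,000 diverse Life Chemicals compounds against Plasmodium falciparum K1 growing inside human red blood cells, run by previously published standard procedures.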

A further data set relates to Leishmania infantum. Description: WHO-TDR: Leishmaniasis. To be noted: Macrophage. The class given is functional, organism-based, Mus musculus. The method in brief: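 Values are IC50 figures for antiparasitic potency. They come from a whole-organism screen of a 10,000-compound diverse Life Chemicals library against Leishmania infantum MHOM/MA(BE)/67 amastigotes inside murine peritoneal macrophage host cells.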

Data set [1] deals with Trypanosoma brucei brucei. Description: WHO-TDR: Human African Trypanosomiasis (HAT). To be noted: Squib-427. Type of data set: functional, organism-based. An outline of the steps:
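Values are IC50 figures for antiparasitic potency. They come from a whole-organism screen of 10,000 diverse Life Chemicals compounds against bloodstream-form Trypanosoma brucei (Squib 427 strain).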

In the next data set the test system is Onchocerca lienalis. Description: WHO-TDR: Onchocerciasis. Details: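 at 12.5 µM on microfilariae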. The class given is functional. The method in brief: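 A diverse library of 10,000 compounds from Life Chemicals, filtered for drug-likeness and reactive groups, was screened against whole microfilariae of Onchocerca ochengi or Onchocerca lienalis. These animal pathogens served as stand-ins for the human parasite. Activity is given as percent inhibition and as IC50.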

Data set [2] in a line: WHO-TDR: Cytotoxicity. Type of data set: toxicity, cell-based. To be noted: human, MRC5 cells.
Another data set deals with Schistosoma mansoni. Description: WHO-TDR: Schistosomiasis. The class given is functional. On the set-up: concentration or dose not given beside the values. The method in brief: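 A diverse library of 10,000 compounds from Life Chemicals, filtered for drug-likeness and reactive groups, was screened against whole larval and/or adult Schistosoma mansoni worms of the Puerto Rican strain. Previously published standard procedures were followed, with a reference drug as positive control. Activity is given as percent inhibition and as IC50.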

One may read the IC50 as the point on the concentration scale where inhibition reaches its midpoint. By % Inhibition is commonly meant the change of the read-out against control, counted positive when it falls. As for `CCOC(=O)N1CCc2c(sc(NC(=O)c3ccco3)c2-c2nc3ccccc3s2)C1`, the IC50 in the data set on Trypanosoma cruzi was 0.455 µg/mL (≈ 1 µM); with Plasmodium falciparum K1, 1.36 µg/mL (≈ 3 µM); in the data set with Leishmania infantum, 0.43 µg/mL (≈ 0.948 µM); in data set [1], 0.377 µg/mL (≈ 0.831 µM); in data set [2], 4.51 µg/mL (≈ 9.95 µM). Also, the “% Inhibition” value with Onchocerca lienalis came out at 73.3%; in the data set with Schistosoma mansoni, 58.7%.

For the compound `O=C(NCCc1csc(-c2ccccc2)n1)C1CCCC1`, the IC50 with Trypanosoma cruzi was 0.345 µg/mL (≈ 1.15 µM); in the data set on Plasmodium falciparum K1, more than 9.01 µg/mL; in the data set with Leishmania infantum, more than 9.01 µg/mL; in data set [1] it was 0.152 µg/mL (≈ 0.506 µM); in data set [2], more than 9.01 µg/mL. Also, the “% Inhibition” value in the data set with Onchocerca lienalis and in the data set with Schistosoma mansoni was 0% each time.

With `CCOC(=O)c1c(NC(=O)C2COc3ccccc3O2)sc2c1CC(C)(C)NC2(C)C` (configuration not stated), the IC50 in the data set with Trypanosoma cruzi stood at 4.1 µg/mL (≈ 9.22 µM); in the data set with Plasmodium falciparum K1, 4.01 µg/mL (≈ 9.02 µM); in the data set on Leishmania infantum it was 4.22 µg/mL (≈ 9.49 µM); in data set [1] it was 0.396 µg/mL (≈ 0.891 µM); in data set [2] it was 5.73 µg/mL (≈ 12.9 µM). Besides, the “% Inhibition” value in the data set on Onchocerca lienalis turned out to be 0%; with Schistosoma mansoni it was 91.7%.

Turning to `CCN(CC)c1cc(C)nc(Nc2ccc(NC(=O)c3ccc(Br)o3)cc2)n1`, the IC50 in the data set on Trypanosoma cruzi amounted to 0.344 µg/mL (≈ 0.774 µM); with Plasmodium falciparum K1 it was 0.638 µg/mL (≈ 1.44 µM); in the data set on Leishmania infantum, 4.31 µg/mL (≈ 9.71 µM); in data set [1] it was 0.942 µg/mL (≈ 2.12 µM); in data set [2] it was 2.91 µg/mL (≈ 6.54 µM). Moreover, the “% Inhibition” value with Onchocerca lienalis was -1%; in the data set on Schistosoma mansoni, 66.7%.

For `CN(CC1CCCO1)S(=O)(=O)c1ccc(C(=O)Nc2nc3cc4c(cc3s2)OCCO4)cc1` (configuration not stated), the IC50 is 5.16 µg/mL (≈ 10.5 µM) in the data set with Trypanosoma cruzi; 4.26 µg/mL (≈ 8.71 µM) in the data set on Plasmodium falciparum K1; more than 9.82 µg/mL in the data set with Leishmania infantum; 3.69 µg/mL (≈ 7.54 µM) in data set [1]; more than 9.82 µg/mL in data set [2]. Also, the “% Inhibition” value with Onchocerca lienalis came out at 20%; in the data set with Schistosoma mansoni, 100%.

As to `CN(C)CCN(C(=O)c1cccc(N2C(=O)CCC2=O)c1)c1nc2ccc(Br)cc2s1`, the concentration for half-maximal inhibition (IC50) in the data set on Trypanosoma cruzi is 4.94 µg/mL (≈ 9.85 µM); with Plasmodium falciparum K1, 1.45 µg/mL (≈ 2.9 µM); with Leishmania infantum, 5.1 µg/mL (≈ 10.2 µM); in data set [1] it was 0.356 µg/mL (≈ 0.71 µM); in data set [2] it was more than 16.1 µg/mL. The “% Inhibition” value in the data set on Onchocerca lienalis stood at 0%; in the data set with Schistosoma mansoni, 33.3%.

`CN(C)CCCN(C(=O)c1nc2ccccc2s1)c1nc2c(Cl)cccc2s1`: the IC50 with Trypanosoma cruzi is 0.239 µg/mL (≈ 0.555 µM); in the data set on Plasmodium falciparum K1 it was 0.398 µg/mL (≈ 0.923 µM); in the data set with Leishmania infantum, 4.54 µg/mL (≈ 10.5 µM); in data set [1], 0.352 µg/mL (≈ 0.817 µM); in data set [2] it was 0.526 µg/mL (≈ 1.22 µM). In addition, the figures for the “% Inhibition” value in the data set with Onchocerca lienalis and in the data set with Schistosoma mansoni were 0% and 33.3%, respectively.

Take `CCCS(=O)(=O)Nc1ccc(Nc2nc(C)cc(N(C)C)n2)cc1`: the 50% inhibitory concentration (IC50) is 0.335 µg/mL (≈ 0.959 µM) in the data set on Trypanosoma cruzi; more than 10.5 µg/mL with Plasmodium falciparum K1; more than 10.5 µg/mL in the data set on Leishmania infantum; more than 10.5 µg/mL in data set [1]; more than 10.5 µg/mL in data set [2]. Besides, the “% Inhibition” value in the data set with Onchocerca lienalis and with Schistosoma mansoni was 0% in each case.

As for `CN(C)CCCN(C(=O)c1ccc(Br)s1)c1nc2cc3c(cc2s1)OCCO3`, the 50% inhibitory concentration (IC50) in the data set on Trypanosoma cruzi was 0.933 µg/mL (≈ 1.93 µM); in the data set on Plasmodium falciparum K1, 2.42 µg/mL (≈ 5.02 µM); with Leishmania infantum, 5.04 µg/mL (≈ 10.4 µM); in data set [1] it was 5.04 µg/mL (≈ 10.4 µM); in data set [2] it was 3.06 µg/mL (≈ 6.35 µM). Besides, the “% Inhibition” value with Onchocerca lienalis worked out at 6.7%; in the data set on Schistosoma mansoni, 0%.

On to `Cn1cc(S(=O)(=O)N2CCN(C(c3ccccc3)c3ccccc3)CC2)c(=O)n(C)c1=O`, for which the half-inhibitory concentration (IC50) with Trypanosoma cruzi was 0.34 µg/mL (≈ 0.749 µM); in the data set with Plasmodium falciparum K1, more than 11.5 µg/mL; with Leishmania infantum it was 3.65 µg/mL (≈ 8.02 µM); in data set [1], 2.16 µg/mL (≈ 4.75 µM); in data set [2] it was more than 11.5 µg/mL. Moreover, the “% Inhibition” value in the data set on Onchocerca lienalis and in the data set on Schistosoma mansoni was 0% in each case.

For the compound `Cc1csc(NC(=O)CSc2nnc(NC(=O)c3ccco3)s2)n1`, the IC50 came out at 5.1 µg/mL (≈ 13.4 µM) with Trypanosoma cruzi; 1.14 µg/mL (≈ 3 µM) with Plasmodium falciparum K1; 4.74 µg/mL (≈ 12.4 µM) in the data set with Leishmania infantum; 4.74 µg/mL (≈ 12.4 µM) in data set [1]; 5.73 µg/mL (≈ 15 µM) in data set [2]. In addition, the “% Inhibition” value in the data set on Onchocerca lienalis and in the data set on Schistosoma mansoni was 0% throughout.
